# From ChEMBL document CHEMBL1250495, “Synthesis and antimicrobial activities of novel 1H-dibenzo[a,c]carbazoles from dehydroabietic acid” (2010)
# Experiments:
# Format in all cases: functional
# [1] = system: Aspergillus niger; experiment: Antimicrobial activity against Aspergillus niger CGMCC 3.316 after 48 hrs by modified microdilution method; conditions: CGMCC 3.316, 48 h
# How it was run: (§1)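 Fungal MIC by modified microdilution. Twofold serial dilutions of compound in 20% DMSO were combined with an equal volume of inoculum in PD broth (~10^5 CFU/ml). Ketoconazole was the positive control and 20% DMSO the negative control. Plates were incubated 48 h at 28 °C and inspected for growth. MIC is the lowest concentration without visible growth.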
# [2] = system: Trichophyton rubrum; experiment: Antimicrobial activity against Trichophyton rubrum ATCC 10218 after 48 hrs by modified microdilution method; conditions: ATCC 10218, 48 h; how it was run: as §1
# [3] = system: Candida albicans; experiment: Antimicrobial activity against Candida albicans CGMCC 2.2086 after 48 hrs by modified microdilution method; conditions: CGMCC 2.2086, 48 h; how it was run: as §1
# [4] = system: Bacillus subtilis; experiment: Antimicrobial activity against Bacillus subtilis CGMCC 1.1162 after 24 hrs by modified microdilution method; conditions: CGMCC 1.1162, 24 h
# How it was run: (§2)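 Broth microdilution. Compounds were dissolved in 20% DMSO and serially diluted twofold, then mixed with an equal volume of bacteria in Martin's broth (~10^5 CFU/ml). Amikacin sulfate was the positive control and 20% DMSO the negative control. Wells were incubated at 37 °C for 24 h and scored visually for growth. MIC is the lowest concentration inhibiting growth.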
# [5] = system: Pseudomonas fluorescens; experiment: Antimicrobial activity against Pseudomonas fluorescens CGMCC 1.1828 after 24 hrs by modified microdilution method; conditions: CGMCC 1.1828, 24 h; how it was run: as §2
# [6] = system: Escherichia coli; experiment: Antimicrobial activity against Escherichia coli CGMCC 1.1571 after 24 hrs by modified microdilution method; conditions: CGMCC 1.1571, 24 h; how it was run: as §2
# [7] = system: Staphylococcus aureus; experiment: Antimicrobial activity against Staphylococcus aureus CGMCC 1.1361 after 24 hrs by modified microdilution method; conditions: CGMCC 1.1361, 24 h; how it was run: as §2
smiles,measurement,setting,value
COC(=O)[C@]1(C)CCC[C@]2(C)c3ccc(C(C)C)cc3-c3[nH]c4ccccc4c3[C@@H]12,MIC,[1],> 100 µg/mL
same,MIC,[2],> 100 µg/mL
same,MIC,[3],> 100 µg/mL
same,MIC,[4],31.2 µg/mL
same,MIC,[5],62.5 µg/mL
same,MIC,[6],> 100 µg/mL
same,MIC,[7],62.5 µg/mL
COC(=O)[C@]1(C)CCC[C@]2(C)c3ccc(C(C)C)cc3-c3[nH]c4ccc(C)cc4c3[C@@H]12,MIC,[1],> 100 µg/mL
same,MIC,[2],62.5 µg/mL
same,MIC,[3],> 100 µg/mL
same,MIC,[4],31.2 µg/mL
same,MIC,[5],31.2 µg/mL
same,MIC,[6],> 100 µg/mL
same,MIC,[7],62.5 µg/mL
COC(=O)[C@]1(C)CCC[C@]2(C)c3ccc(C(C)C)cc3-c3[nH]c4c(C)cccc4c3[C@@H]12,MIC,[1],> 100 µg/mL
same,MIC,[2],> 100 µg/mL
same,MIC,[3],> 100 µg/mL
same,MIC,[4],> 100 µg/mL
same,MIC,[5],> 100 µg/mL
same,MIC,[6],> 100 µg/mL
same,MIC,[7],> 100 µg/mL
COC(=O)[C@]1(C)CCC[C@]2(C)c3ccc(C(C)C)cc3-c3[nH]c4ccc(F)cc4c3[C@@H]12,MIC,[1],> 100 µg/mL
same,MIC,[2],> 100 µg/mL
same,MIC,[3],62.5 µg/mL
same,MIC,[4],1.9 µg/mL
same,MIC,[5],7.8 µg/mL
same,MIC,[6],15.6 µg/mL
same,MIC,[7],3.9 µg/mL
COC(=O)[C@]1(C)CCC[C@]2(C)c3ccc(C(C)C)cc3-c3[nH]c4c(F)cccc4c3[C@@H]12,MIC,[1],62.5 µg/mL
same,MIC,[2],62.5 µg/mL
same,MIC,[3],31.2 µg/mL
same,MIC,[4],7.8 µg/mL
same,MIC,[5],15.6 µg/mL
same,MIC,[6],31.2 µg/mL
same,MIC,[7],31.2 µg/mL
COC(=O)[C@]1(C)CCC[C@]2(C)c3ccc(C(C)C)cc3-c3[nH]c4ccc(Cl)cc4c3[C@@H]12,MIC,[1],> 100 µg/mL
same,MIC,[2],> 100 µg/mL
same,MIC,[3],> 100 µg/mL
same,MIC,[4],3.9 µg/mL
same,MIC,[5],31.2 µg/mL
same,MIC,[6],15.6 µg/mL
same,MIC,[7],3.9 µg/mL
COC(=O)[C@]1(C)CCC[C@]2(C)c3ccc(C(C)C)cc3-c3[nH]c4c(Cl)cccc4c3[C@@H]12,MIC,[1],> 100 µg/mL
same,MIC,[2],> 100 µg/mL
same,MIC,[3],> 100 µg/mL
same,MIC,[4],31.2 µg/mL
same,MIC,[5],> 100 µg/mL
same,MIC,[6],> 100 µg/mL
same,MIC,[7],31.2 µg/mL
COC(=O)[C@]1(C)CCC[C@]2(C)c3ccc(C(C)C)cc3-c3[nH]c4ccc(Br)cc4c3[C@@H]12,MIC,[1],> 100 µg/mL
same,MIC,[2],> 100 µg/mL
same,MIC,[3],> 100 µg/mL
same,MIC,[4],15.6 µg/mL
same,MIC,[5],15.6 µg/mL
same,MIC,[6],31.2 µg/mL
same,MIC,[7],31.2 µg/mL
COC(=O)[C@]1(C)CCC[C@]2(C)c3ccc(C(C)C)cc3-c3[nH]c4c(Br)cccc4c3[C@@H]12,MIC,[1],> 100 µg/mL
same,MIC,[2],> 100 µg/mL
same,MIC,[3],> 100 µg/mL
same,MIC,[4],62.5 µg/mL
same,MIC,[5],62.5 µg/mL
same,MIC,[6],> 100 µg/mL
same,MIC,[7],> 100 µg/mL
COC(=O)[C@]1(C)CCC[C@]2(C)c3ccc(C(C)C)cc3-c3[nH]c4ccc(OC)cc4c3[C@@H]12,MIC,[1],> 100 µg/mL
same,MIC,[2],> 100 µg/mL
same,MIC,[3],62.5 µg/mL
same,MIC,[4],62.5 µg/mL
same,MIC,[5],> 100 µg/mL
same,MIC,[6],> 100 µg/mL
same,MIC,[7],31.2 µg/mL
COC(=O)[C@]1(C)CCC[C@]2(C)c3ccc(C(C)C)cc3-c3[nH]c4c(OC)cccc4c3[C@@H]12,MIC,[1],> 100 µg/mL
same,MIC,[2],> 100 µg/mL
same,MIC,[3],> 100 µg/mL
same,MIC,[4],> 100 µg/mL
same,MIC,[5],> 100 µg/mL
same,MIC,[6],> 100 µg/mL
same,MIC,[7],62.5 µg/mL
CCOc1ccc2[nH]c3c(c2c1)[C@H]1[C@](C)(C(=O)OC)CCC[C@]1(C)c1ccc(C(C)C)cc1-3,MIC,[1],> 100 µg/mL
same,MIC,[2],62.5 µg/mL
same,MIC,[3],62.5 µg/mL
same,MIC,[4],62.5 µg/mL
same,MIC,[5],31.2 µg/mL
same,MIC,[6],62.5 µg/mL
same,MIC,[7],> 100 µg/mL
COC(=O)[C@]1(C)CCC[C@]2(C)c3ccc(C(C)C)cc3-c3[nH]c4ccc([N+](=O)[O-])cc4c3[C@@H]12,MIC,[1],> 100 µg/mL
same,MIC,[2],62.5 µg/mL
same,MIC,[3],31.2 µg/mL
same,MIC,[4],7.8 µg/mL
same,MIC,[5],15.6 µg/mL
same,MIC,[6],15.6 µg/mL
same,MIC,[7],7.8 µg/mL
COC(=O)[C@]1(C)CCC[C@]2(C)c3ccc(C(C)C)cc3C(=O)C[C@@H]12,MIC,[1],> 100 µg/mL
same,MIC,[2],> 100 µg/mL
same,MIC,[3],> 100 µg/mL
same,MIC,[4],31.2 µg/mL
same,MIC,[5],62.5 µg/mL
same,MIC,[6],> 100 µg/mL
same,MIC,[7],31.2 µg/mL
NCC[C@H](O)C(=O)N[C@@H]1C[C@H](N)[C@@H](O[C@H]2O[C@H](CN)[C@@H](O)[C@H](O)[C@H]2O)[C@H](O)[C@H]1O[C@H]1O[C@H](CO)[C@@H](O)[C@H](N)[C@H]1O [AMIKACIN],MIC,[4],0.9 µg/mL
same,MIC,[5],0.9 µg/mL
same,MIC,[6],1.9 µg/mL
same,MIC,[7],0.9 µg/mL
CC(=O)N1CCN(c2ccc(OCC3COC(Cn4ccnc4)(c4ccc(Cl)cc4Cl)O3)cc2)CC1 (configuration not stated) [KETOCONAZOLE],MIC,[1],7.8 µg/mL
same,MIC,[2],3.9 µg/mL
same,MIC,[3],3.9 µg/mL
COC(=O)[C@]1(C)CCC[C@]2(C)c3ccc(C(C)C)cc3CC[C@@H]12 [METHYL DEHYDROABIETATE],MIC,[1],> 100 µg/mL
same,MIC,[2],> 100 µg/mL
same,MIC,[3],> 100 µg/mL
same,MIC,[4],> 100 µg/mL
same,MIC,[5],> 100 µg/mL
same,MIC,[6],> 100 µg/mL
same,MIC,[7],62.5 µg/mL
